For orientation: ED50 means the midpoint of the dose-response relation. Broadly, the IC50 is the concentration needed to halve the response being measured.

The record followed here is ChEMBL document CHEMBL1135746, “Structure-activity relationships of the antimalarial agent artemisinin. 7. Direct modification of (+)-artemisinin and in vivo antimalarial screening of new, potential preclinical antimalarial candidates” (J Med Chem, 2002).

Experiment [1] relates to Plasmodium berghei. The experiment is described as follows: Antimalarial activity in Plasmodium berghei infected mice (Mus musculus) at 8 mg/kg/day peroral dose. In kind it is functional. As to conditions: route oral. Put shortly:
(§1)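 CD-1 mice (16-18 g), quarantined 2 weeks, then infected with P. berghei (Thompson test). Treatment was given on days 3-5 postinfection. Subcutaneous dosing was a single injection; oral dosing was by gavage of a peanut-oil suspension. Groups of 5 mice were used. Survival was scored out of 5 and parasitemia was followed up to 60 days postinfection.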

The subject of experiment [2] is Plasmodium berghei. The experiment is described as follows: Antimalarial activity in Plasmodium berghei infected mice (Mus musculus) after 128 mg/kg/day subcutaneous dose. In kind it is functional. The procedure, abridged: as §1
For experiment [3], the system named is Plasmodium berghei. The experiment is described as follows: Antimalarial activity in Plasmodium berghei infected mice (Mus musculus) at 32 mg/kg/day subcutaneous dose. In kind it is functional. Put shortly:
as §1

Experiment [4] deals with Plasmodium berghei. The experiment is described as follows: Antimalarial activity in Plasmodium berghei infected mice (Mus musculus) at 8 mg/kg/day subcutaneous dose. In kind it is functional. Put shortly:
as §1

For experiment [5], the system named is Plasmodium berghei. The experiment is described as follows: Antimalarial activity in Plasmodium berghei infected mice (Mus musculus) at 128 mg/kg/day peroral dose. In kind it is functional. The settings on record: route oral. Put shortly:
as §1

Experiment [6] deals with Plasmodium berghei. The experiment is described as follows: Antimalarial activity in Plasmodium berghei infected mice (Mus musculus) at 32 mg/kg/day peroral dose. It is filed as functional. As to conditions: route oral. Put shortly:
as §1

In experiment [7] the test system is Plasmodium berghei. The experiment is described as follows: (§2) Effective dose ED90 against Plasmodium berghei N in mice (Mus musculus) malaria model after subcutaneous administration. In kind it is functional.
The subject of experiment [8] is Plasmodium berghei. The experiment is described as follows: Effective dose ED50 against Plasmodium berghei N in mice (Mus musculus) malaria model after subcutaneous administration. In kind it is functional. As to conditions: Plasmodium berghei, sc; read-out: ED50.
Experiment [9] deals with Plasmodium falciparum. The experiment is described as follows: Inhibitory activity against Plasmodium falciparum D6. It is filed as functional, organism-based. The procedure, abridged:
(§3)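 Parasitized human red blood cells were used in short-term microtitre cultures. Compounds were dissolved in DMSO and diluted 400-fold in culture medium with plasma, giving a starting concentration of at least 12 500 ng/mL. Activity was measured as inhibition of parasite uptake of a radiolabelled nucleic acid precursor.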

In experiment [10] the test system is Plasmodium falciparum. The experiment is described as follows: Inhibitory activity against Plasmodium falciparum K1. It is filed as functional, organism-based.
The subject of experiment [11] is Plasmodium falciparum. The experiment is described as follows: Inhibitory activity against Plasmodium falciparum NF54. In kind it is functional, organism-based.
The subject of experiment [12] is Plasmodium falciparum. The experiment is described as follows: Inhibitory activity against Plasmodium falciparum W2. It is filed as functional, organism-based. The procedure, abridged:
as §3

The subject of experiment [13] is Plasmodium yoelii. The experiment is described as follows: Effective subcutaneous dose ED50 against Plasmodium yoelii sspNS. In kind it is functional. As to conditions: sc.
The subject of experiment [14] is Plasmodium yoelii. The experiment is described as follows: Effective dose ED90 against Plasmodium yoelii sspNS on subcutaneous dose. In kind it is functional. As to conditions: sc.
Experiment [15] relates to Plasmodium berghei. Described as §2. It is filed as functional. As to conditions: sc. The procedure, abridged:
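Peters' 4-day test: two batches of five male random-bred Swiss albino mice (18-22 g) were inoculated i.v. with 2 × 10⁶ P. berghei N-parasitized RBC. Drug was given once daily for four consecutive days. Compounds were dissolved in DMSO, then diluted in water for subcutaneous or oral dosing. Parasitemia was read the day after the last treatment.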

Experiment [16] deals with Plasmodium yoelii. The experiment is described as follows: Effective subcutaneous dose ED90 against Plasmodium yoelii sspNS. In kind it is functional. The settings on record: Plasmodium yoelii, sc; read-out: ED90.
Experiment [17] deals with Plasmodium berghei. The experiment is described as follows: Effective dose ED90 against Plasmodium berghei N in mice (Mus musculus) malaria model after subcutaneous dose. As to conditions: sc.
For experiment [18], the system named is Plasmodium berghei. The experiment is described as follows: Effective dose ED50 against Plasmodium berghei N in mice (Mus musculus) malaria model after peroral administration. It is filed as functional. The settings on record: Plasmodium berghei, po; read-out: ED50.
In experiment [19] the test system is Plasmodium berghei. The experiment is described as follows: Effective dose ED90 against Plasmodium berghei N in mice (Mus musculus) malaria model after peroral administration. It is filed as functional. The settings on record: po.
Experiment [20] relates to Plasmodium yoelii. The experiment is described as follows: Effective oral dose ED50 in DMSO against Plasmodium yoelii sspNS. It is filed as functional.
Experiment [21] concerns Plasmodium yoelii. The experiment is described as follows: Effective dose ED50 against Plasmodium yoelii sspNS in presence of SSV. It is filed as functional.
In experiment [22] the test system is Plasmodium yoelii. The experiment is described as follows: Effective oral dose ED90 in DMSO against Plasmodium yoelii sspNS. It is filed as functional.
The test system of experiment [23] is Plasmodium yoelii. The experiment is described as follows: Effective oral dose ED90 in SSV against Plasmodium yoelii sspNS. In kind it is functional.
Where [24] appears, read: Plasmodium berghei, sc, read-out: ED90.

Values after ≈ are worked out from the molar mass of the structure shown. Values joined by “and” are separate entries in the source; they are usually repeats but may differ in a detail not shown here. Equal entries are not always repeated.

Take `COc1ccc(CCC[C@H]2CO[C@@H]3OC4(C)CC[C@H]5[C@H](C)CC[C@@H]2[C@@]35OO4)cc1` (single isomer, unassigned): the Activity came out at 0 in [1]; 5 in [2]; 5 in [3]; 0 in [4]; 5 in [5]; 5 in experiment [6].

Take `C[C@@H]1CC[C@H]2[C@@H](CCCc3ccc(C(F)(F)F)cc3)CO[C@@H]3OC4(C)CC[C@@H]1[C@]32OO4` (single isomer, unassigned): the ED90 was 0.8 mg/kg and 2.1 mg/kg in experiment [7]; 1.25 mg/kg in experiment [14]. Moreover, the ED50 was 0.44 mg/kg in [8] and 0.67 mg/kg in experiment [13]. Further, the IC50 in experiment [9] was 28.1 ng/mL (≈ 0.0639 µM); in experiment [10], 0.0395 µg/mL (≈ 0.0898 µM); in [11], 0.102 µg/mL (≈ 0.23 µM); in experiment [12], 0.058 µg/mL (≈ 0.132 µM).

`C[C@@H]1CC[C@H]2[C@@H](C)C(=O)O[C@@H]3O[C@@]4(C)CC[C@@H]1[C@]32OO4` [ARTEMISININ]: the Activity was 0 in experiment [1]; 5 in experiment [2]; 3 in [3]; 0 in experiment [4]; 0 in experiment [5]; 0 in [6].

With `CCN(CC)CCCC(C)Nc1ccnc2cc(Cl)ccc12` (configuration not stated) [CHLOROQUINE], the ED90 is 3 mg/kg in [7] (setting [24]), 3.4 mg/kg in [15], 28 mg/kg in experiment [16] and 1.8 mg/kg in experiment [17]. Further, the median effective dose (ED50) in experiment [8] came to 1.5 mg/kg; in experiment [13], 1.6 mg/kg.

`CCCC[C@H]1CO[C@@H]2O[C@]3(C)CC[C@H]4[C@H](C)CC[C@@H]1[C@@]24OO3`: the Activity was 0 in experiment [1]; 5 in [2]; 5 in experiment [3]; 5 in [4]; 2 in [6].

As to `C[C@@H]1CC[C@H]2[C@@H](CCCc3cccc(Cl)c3)CO[C@@H]3OC4(C)CC[C@@H]1[C@]32OO4` (single isomer, unassigned), the ED50 in [18] stood at 2 mg/kg; in [8] it was 0.5 mg/kg; in experiment [13], 0.6 mg/kg. Further, the values for the ED90 in experiment [19], in experiment [7] (setting [24]) and in experiment [14] were 8.3 mg/kg, 0.9 mg/kg and 1 mg/kg, respectively. For the same compound, the IC50 in [9] was determined as 7.55 ng/mL (≈ 0.0186 µM); in experiment [10], 0.0101 µg/mL (≈ 0.0247 µM); in experiment [11], 0.0183 µg/mL (≈ 0.0449 µM); in [12], 0.0216 µg/mL (≈ 0.0531 µM).

In the case of `C[C@@H]1CC[C@H]2[C@@H](CCCc3cccc(F)c3)CO[C@@H]3OC4(C)CC[C@@H]1[C@]32OO4` (single isomer, unassigned), the values for the ED50 in experiment [18], in experiment [8] and in [13] were 0.9 mg/kg, 0.46 mg/kg and 0.58 mg/kg, respectively. Also, the ED90 is 3.4 mg/kg in experiment [19], 0.85 mg/kg in experiment [7] (setting [24]) and 1 mg/kg in experiment [14]. For the same compound, the half-inhibitory concentration (IC50) worked out at 8.28 ng/mL (≈ 0.0212 µM) in experiment [9], 0.0116 µg/mL (≈ 0.0296 µM) in experiment [10], 0.0418 µg/mL (≈ 0.107 µM) in [11] and 0.0268 µg/mL (≈ 0.0687 µM) in experiment [12].

`C[C@@H]1CC[C@H]2[C@@H](CCCc3cc(C(F)(F)F)cc(C(F)(F)F)c3)CO[C@@H]3OC4(C)CC[C@@H]1[C@]32OO4` (single isomer, unassigned): the ED50 in experiment [18] turned out to be 2.6 mg/kg; in [20], 1.5 mg/kg; in [8] it was 0.9 mg/kg; in experiment [21], 4.2 mg/kg. Besides, the ED90 in experiment [19] stood at 5 mg/kg; in [7] (setting [24]) it was 1.7 mg/kg; in experiment [22], 3.6 mg/kg; in [23] it was 12 mg/kg. The IC50 worked out at 0.78 ng/mL (≈ 0.00153 µM) in experiment [9], 0.00406 µg/mL (≈ 0.00798 µM) in experiment [10] and 0.00711 µg/mL (≈ 0.014 µM) in experiment [12].
